We go through one compound from ChEMBL document CHEMBL4825680, “Structure-based discovery of potent and selective small-molecule inhibitors targeting signal transducer and activator of transcription 3 (STAT3)” (Eur J Med Chem, 2021).

Calls of active or inactive are those of the source. The rule behind the calls is not given here.

What is called IC50 is the concentration at which inhibition is half-maximal. Low readings indicate higher potency, high ones lower potency.

In series [1] the test system is MGC-803. In words: Antiproliferative activity against human MGC-803 cells. In kind it is functional, cell-based.
In series [2] the target is T1, Signal transducer and activator of transcription 3 (Homo sapiens, UniProt P40763). In words: Inhibition of STAT3 phosphorylation at Tyr705 residue in human […] cells after 3 hrs by Western blotting analysis. In kind it is cell-based. Conditions: MDA-MB-468, dose 0.3-3 µM. A general note: Immunoblotting shows a protein as a band on a membrane.
T1 sequence (P40763 whole entry): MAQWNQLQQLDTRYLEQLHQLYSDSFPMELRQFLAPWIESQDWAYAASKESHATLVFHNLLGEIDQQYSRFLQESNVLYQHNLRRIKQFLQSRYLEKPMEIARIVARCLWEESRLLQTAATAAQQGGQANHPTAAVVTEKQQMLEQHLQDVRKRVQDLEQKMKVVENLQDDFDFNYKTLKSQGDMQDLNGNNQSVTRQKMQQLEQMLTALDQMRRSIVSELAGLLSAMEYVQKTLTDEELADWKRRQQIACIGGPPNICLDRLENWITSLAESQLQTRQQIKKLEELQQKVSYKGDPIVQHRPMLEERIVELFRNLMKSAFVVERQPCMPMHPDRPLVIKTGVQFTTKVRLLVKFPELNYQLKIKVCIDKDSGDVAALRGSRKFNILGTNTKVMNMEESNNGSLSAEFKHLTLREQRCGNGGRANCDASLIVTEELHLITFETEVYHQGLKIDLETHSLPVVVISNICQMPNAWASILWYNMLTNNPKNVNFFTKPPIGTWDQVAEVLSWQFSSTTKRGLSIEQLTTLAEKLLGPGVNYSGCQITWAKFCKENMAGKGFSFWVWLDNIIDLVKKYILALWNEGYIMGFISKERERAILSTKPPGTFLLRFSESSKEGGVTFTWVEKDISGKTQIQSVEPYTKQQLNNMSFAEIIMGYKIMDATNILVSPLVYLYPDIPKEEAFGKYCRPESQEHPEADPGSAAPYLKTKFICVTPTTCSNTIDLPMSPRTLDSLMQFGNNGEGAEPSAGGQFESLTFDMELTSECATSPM
The subject of series [3] is MDA-MB-231. In words: Effect on total STAT3 level in human MDA-MB-231 cells at 0.3 to 3 uM measured after 3 hrs by Western blot analysis. In kind it is functional, cell-based. Conditions: dose 0.3-3 µM. The gist of the method: (§1)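 Breast cancer cells were treated with vehicle (0.1% DMSO) or compound, then lysed in RIPA with PMSF and phosphatase inhibitors. 20–50 μg protein was run on 8 or 12% SDS-PAGE, blotted to PVDF, blocked in 5% BSA, probed with primary antibodies overnight at 4 °C, then HRP secondaries, with ECL detection.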

For series [4], the system named is HCC70. In words: Effect on total STAT3 level in human HCC70 cells at 0.3 to 3 uM measured after 3 hrs by Western blot analysis. The conditions noted are these: dose 0.3-3 µM. In kind it is functional, cell-based. A digest of the protocol:
as §1

Series [5] has as its target T1, Signal transducer and activator of transcription 3. In words: Inhibition of STAT3 phosphorylation at Ser727 residue in human MDA-MB-231-4175 cells at 3 uM after 3 hrs by Western blotting analysis. It counts as cell-based. Conditions: MDA231-LM2-4175.
In series [6] the test system is HCC70. Description: Effect on total STAT5 level in human HCC70 cells at 0.3 to 3 uM after 3 hrs by Western blotting analysis. In kind it is functional, cell-based. The conditions noted are these: dose 0.3-3 µM. A digest of the protocol:
as §1

Series [7] deals with T1, Signal transducer and activator of transcription 3. Description: Inhibition of HA-tagged STAT3 dimerization (unknown origin) expressed in HEK293T cells after 24 hrs by confocal microscopic analysis. The conditions noted are these: dose 1-3 µM. In kind it is cell-based. A digest of the protocol:
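HEK-293T cells transfected with HA-STAT3 and Flag-STAT3. After 24 h, treated with vehicle (0.1% DMSO) or compound for 24 h, with IL-6 100 ng/mL added for 30 min. Fixed in paraformaldehyde, permeabilised with Triton X-100, stained with anti-HA and anti-Flag plus Alexa 488/555 secondaries and DAPI. Confocal imaging for colocalisation.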

Series [8] shares this target. In words: Inhibition of phosphorylated STAT3 nuclear translocation in human MDA-MB-231 cells after 12 hrs by immunofluorescence analysis. In kind it is cell-based. Conditions: dose 0.3-3 µM. The gist of the method: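 MDA-MB-231 cells (constitutively active STAT3) treated with vehicle or compound for 12 h. Immunofluorescence staining with a p-STAT3-specific primary antibody and an Alexa Fluor secondary antibody.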

In series [9] the target is T2, Signal transducer and activator of transcription 5A (Homo sapiens) (UniProt P42229).
T2 sequence (whole entry): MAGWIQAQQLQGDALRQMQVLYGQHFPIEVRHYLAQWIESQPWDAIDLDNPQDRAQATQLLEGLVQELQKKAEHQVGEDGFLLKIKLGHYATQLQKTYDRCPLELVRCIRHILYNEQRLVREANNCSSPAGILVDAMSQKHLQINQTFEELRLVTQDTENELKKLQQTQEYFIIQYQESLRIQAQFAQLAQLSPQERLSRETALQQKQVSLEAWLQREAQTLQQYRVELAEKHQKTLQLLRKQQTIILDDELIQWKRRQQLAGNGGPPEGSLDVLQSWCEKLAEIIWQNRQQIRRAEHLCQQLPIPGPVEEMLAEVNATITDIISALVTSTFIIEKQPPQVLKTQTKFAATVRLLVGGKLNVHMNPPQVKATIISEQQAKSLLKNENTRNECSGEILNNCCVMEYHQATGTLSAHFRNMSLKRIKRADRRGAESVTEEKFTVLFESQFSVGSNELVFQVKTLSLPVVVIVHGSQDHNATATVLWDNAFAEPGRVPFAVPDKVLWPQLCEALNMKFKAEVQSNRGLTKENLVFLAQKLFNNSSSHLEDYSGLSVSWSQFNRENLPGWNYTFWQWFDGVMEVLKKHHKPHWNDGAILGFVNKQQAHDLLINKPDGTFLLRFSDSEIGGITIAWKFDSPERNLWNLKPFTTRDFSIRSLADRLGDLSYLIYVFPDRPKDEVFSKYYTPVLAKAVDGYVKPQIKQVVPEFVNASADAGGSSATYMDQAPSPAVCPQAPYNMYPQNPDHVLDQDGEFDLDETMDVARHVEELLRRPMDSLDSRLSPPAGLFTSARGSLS
In words: Inhibition of STAT5 DNA binding in human MDA-MB-231 cells at 3 uM after 3 hrs by EMSA analysis. It counts as cell-based. The gist of the method:
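Cells exposed to vehicle or compound for 3 h. Nuclear extracts prepared and BCA-quantified. Nuclear protein (8–10 µg) incubated with biotinylated STAT3 or STAT5 probe, resolved on 6% native polyacrylamide gel, transferred to nylon membrane and detected with a gel-shift kit.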
Background: In EMSA bound probe runs differently from free probe, usually more slowly.

In series [10] the target is T1, Signal transducer and activator of transcription 3. In words: Inhibition of STAT3 in human MDA231-LM2-4175 cells assessed as downregulation of c-Myc expression at 0.3 to 3 uM after 24 hrs by western blot analysis. It counts as cell-based. The conditions noted are these: dose 0.3-3 µM. A digest of the protocol:
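TNBC cells given vehicle (0.1% DMSO) or graded compound levels for 24 h, lysed in RIPA with PMSF and phosphatase inhibitors. BCA-quantified lysate (20–50 µg) run on SDS-PAGE, transferred to PVDF, blocked in 5% BSA. Probed overnight at 4 °C for Bcl-xL, Mcl-1 and c-Myc, with β-actin. HRP secondary, ECL detection. Three independent experiments.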

For series [11], the system named is MDA-MB-231. In words: Induction of apoptosis in human MDA-MB-231 cells assessed as late apoptotic cells at 1 uM after 48 hrs by Annexin-V-FITC/propidium iodide staining based flow cytometric analysis (Rvb =3.05%). In kind it is functional.
For series [12], the system named is MDA-MB-231. Description: Induction of apoptosis in human MDA-MB-231 cells assessed as viable cells at 3 uM after 48 hrs by Annexin-V-FITC/propidium iodide staining based flow cytometric analysis (reference value: 93.4%). It counts as functional. The conditions noted are these: read-out: Activity.
Series [13] concerns MDA-MB-231. Description: Induction of apoptosis in human MDA-MB-231 cells assessed as early apoptotic cells at 3 uM after 48 hrs by Annexin-V-FITC/propidium iodide staining based flow cytometric analysis (reference value: 2.98%). It counts as functional.
Series [14] is described as follows: Induction of apoptosis in human MDA231-LM2-4175 cells assessed as necrotic cells at 3 uM after 48 hrs by Annexin-V-FITC/propidium iodide staining based flow cytometric analysis (reference value: 0.531%). In kind it is functional.
Series [15] is described as follows: Toxicity in mouse xenografted with human MDA-MB-231-4175 cells assessed as body weight loss at 5 to 15 mg/kg, […] once daily for 20 days. In kind it is organism-based. The conditions noted are these: in vivo, iv, dose 5-15 mg/kg, time 20 day. The gist of the method:
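Female NOD-SCID mice aged 4–5 weeks, given 2×10^6–3×10^6 MDA-MB-231-4175 cells subcutaneously in the flank. At about 100 mm³ tumour volume, randomised n=6/group to vehicle (PBS with 15% Cremophor EL) or 5 or 15 mg/kg intraperitoneally daily for 20 days. Body weight tracked during treatment.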
(In xenograft studies the graft and the host belong to different species.)

Series [16] is described as follows: Toxicity in NOD/SCID mouse xenografted with patient-derived breast cancer cells assessed as morphological change in liver at 5 to 15 mg/kg, […] once daily for 20 days by HE staining based assay. It counts as organism-based. Conditions: in vivo, iv, dose 5-15 mg/kg, time 20 day. The gist of the method:
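Female NOD-SCID mice implanted subcutaneously in the flank with about 2 mm³ TNBC PDX fragments. At about 100 mm³ tumour volume, randomised n=6/group: vehicle (PBS with 15% Cremophor EL), 5 or 15 mg/kg intraperitoneally daily. Killed at day 20; heart, liver, spleen, lung and kidney collected for morphological examination.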

`O=C(Cc1c(-c2ccccc2)nc2ccccn12)Nc1ccc2c(c1)S(=O)(=O)C=C2` gave an IC50 in series [1] of 1600 nM. In addition, the inhibition entry in series [2], in [7] and in series [8] was “Dose-Dependent Effect” in each case. Also, the outcome in [3], in series [4] and in series [6] was inactive. Further, the inhibition entry in series [5] and in series [10] was “Active” each time. For the same compound, in series [9], the inhibition result was “inactive”. Moreover, the Activity is on record as 7.54% in series [11]; 12.5% in series [13]; 1.37% in series [14]; “Non-Toxic” in series [15]; “Non-Toxic” in series [16]. Further, the viability at 3 µM in series [12] stood at 73.9%.
